Results collected from several papers.
Values after ≈ are worked out from the molar mass of the structure shown.

O=C(Nc1ccc2[nH]ccc2c1)c1ccc(COC(Cn2ccnc2)c2ccc(Cl)cc2Cl)cc1 (stereo not drawn)  MIC80 (Nakaseomyces glabratus; microbial growth, broth dilution): 128 µg/mL (≈ 253 µM)
CC(=O)ON=C1C=CC(=C(C#N)c2ccccc2)C=C1  MFC (Nakaseomyces glabratus; microbial killing, broth dilution; ATCC15126; 48 h): 16 µg/mL (≈ 60.5 µM)
C/C(=N/NC(=O)c1cn(-c2ccccc2)nc1-c1ccc(Cl)cc1)c1c(O)cc(C)oc1=O  MIC (Bacillus subtilis; microbial growth): 70 µg/mL (≈ 151 µM)
Cc1ccc(NC(=O)c2ccc(COC(Cn3ccnc3)c3ccc(Cl)cc3Cl)cc2)cc1 (stereo not drawn)  MIC80 (Nakaseomyces glabratus; microbial growth, broth dilution): 0.06 µg/mL (≈ 0.125 µM)
C#CCOC(=O)ON=C1C=CC(=C(C#N)c2ccccc2)C=C1  MIC (Nakaseomyces glabratus; microbial growth, broth dilution; ATCC15126; 48 h): 16 µg/mL (≈ 52.6 µM)
O=C(Nc1ccc(Cl)cc1)c1ccc(COC(Cn2ccnc2)c2ccc(Cl)cc2Cl)cc1 (stereo not drawn)  MIC80 (Nakaseomyces glabratus; microbial growth, broth dilution): 0.125 µg/mL (≈ 0.25 µM)
C=CC(=O)ON=C1C=CC(=C(C#N)c2ccccc2)C=C1  MFC (Nakaseomyces glabratus; microbial killing, broth dilution; ATCC15126; 48 h): 16 µg/mL (≈ 57.9 µM)
OC(Cn1cncn1)(Cn1cncn1)c1ccc(F)cc1F  MIC (Cryptococcus neoformans; microbial growth, broth dilution; H99; 48 h): 8 µg/mL (≈ 26.1 µM)
C/C(=N/NC(=O)c1cn(-c2ccccc2)nc1-c1ccc(Br)cc1)c1c(O)cc(C)oc1=O  MIC (Bacillus subtilis; microbial growth): 70 µg/mL (≈ 138 µM)
CC(=O)N1CCN(c2ccc(OCC3COC(Cn4ccnc4)(c4ccc(Cl)cc4Cl)O3)cc2)CC1 (stereo not drawn)  MIC (Nakaseomyces glabratus; microbial growth, broth dilution; ATCC15126; 48 h): 8 µg/mL (≈ 15.1 µM)
O=C(Nc1ccc2cccnc2c1)c1ccc(COC(Cn2ccnc2)c2ccc(Cl)cc2Cl)cc1 (stereo not drawn)  MIC80 (Nakaseomyces glabratus; microbial growth, broth dilution): 8 µg/mL (≈ 15.5 µM)
C#CCON=C1C=CC(=C(C#N)c2ccccc2)C=C1  MFC (Nakaseomyces glabratus; microbial killing, broth dilution; ATCC15126; 48 h): 32 µg/mL (≈ 123 µM)
O=C(Nc1ccc(F)cc1F)c1ccc(COC(Cn2ccnc2)c2ccc(Cl)cc2Cl)cc1 (stereo not drawn)  MIC80 (Nakaseomyces glabratus; microbial growth, broth dilution): 0.03 µg/mL (≈ 0.0597 µM)
O=C(O)c1cn(C2CC2)c2cc(N3CCNCC3)c(F)cc2c1=O  inhibition zone (Bacillus subtilis; microbial growth, well diffusion; ATCC6051; 100 µg/mL): 30 mm
C/C(=N/NC(=O)c1cn(-c2ccccc2)nc1-c1ccccc1)c1c(O)cc(C)oc1=O  MIC (Bacillus subtilis; microbial growth): 50 µg/mL (≈ 117 µM)
